In ChEMBL document CHEMBL4689842, “EUbOPEN Chemogenomics Library wave 1” (2021):

How the values were obtained:
Type in all cases: toxicity, cell-based
U2OS [1] = experiment: Incucyte cell viability with U2OS; conditions: human, 10 µM, compound concentration 10 uM; further: filed as whole numbers so only -1 and 0 and 1 occur
U2OS [2] = experiment: Multiplex assay against U2OS; conditions: human
In short: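 Imaging took place on a CQ1 microscope at 37°C and 5% CO2 once compound had been added to live cells stained at seeding with Hoechst33342, BioTracker Green Microtubule Cytoskeleton Dye, MitoTracker Red and Annexin V Alexa Fluor 680. CellPathfinder machine-learning gating classed cells as Hoechst high-intensity objects or normal cells, classed normal cells as having healthy, pyknosed or fragmented nuclei, and classed pyknosed cells as mitotic or apoptotic. Tubulin, mitochondrial-mass and membrane-permeability phenotypes are per cents of the healthy-nucleus cells.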

Fibroblast = experiment: Incucyte cell viability with human fibroblast; conditions: 10 µM, compound concentration 10 uM; further: filed as whole numbers so only -1 and 0 and 1 occur
HEK-293T = experiment: Incucyte cell viability with HEK293T; conditions: human, 10 µM, compound concentration 10 uM; further: filed as whole numbers so only -1 and 0 and 1 occur
[3] = 0 h, replicate number 1, timepoint 0 hours
[4] = 0 h, replicate number 2, timepoint 0 hours
[5] = 6 h, replicate number 1, timepoint 6 hours
[6] = 12 h, replicate number 1, timepoint 12 hours
[7] = 18 h, replicate number 1, timepoint 18 hours
[8] = 24 h, replicate number 1, timepoint 24 hours
[9] = 12 h, 1 µM, compound concentration 1 uM, replicate 1
[10] = 12 h, 1 µM, compound concentration 1 uM, replicate 2
[11] = 12 h, 10 µM, compound concentration 10 uM, replicate 1
[12] = 12 h, 10 µM, compound concentration 10 uM, replicate 2
[13] = 24 h, 1 µM, compound concentration 1 uM, replicate 1
[14] = 24 h, 1 µM, compound concentration 1 uM, replicate 2
[15] = 24 h, 10 µM, compound concentration 10 uM, replicate 1
[16] = 24 h, 10 µM, compound concentration 10 uM, replicate 2

CN(C)C/C=C/C(=O)Nc1cc2c(Nc3ccc(F)c(Cl)c3)ncnc2cc1O[C@H]1CCOC1.O=C(O)/C=C\C(=O)O.O=C(O)/C=C\C(=O)O [AFATINIB DIMALEATE]
Growth Rate (U2OS [1]; [3]): 0
Growth Rate (U2OS [1]; [4]): 1
Growth Rate (U2OS [1]; [5]): 0
Growth Rate (U2OS [1]; [6]): 0
Growth Rate (U2OS [1]; [7]): 0
Growth Rate (U2OS [1]; [8]): 0
Population Apoptotic (%) (U2OS [2]; [9]): 56%
Population Fragmented Nuclei (%) (U2OS [2]; [9]): 4%
Population Healthy Nuclei (%) (U2OS [2]; [9]): 85%
Population Hoechst High Intensity Objects (%) (U2OS [2]; [9]): 3%
Population Membrane Permeable-Phenotype (%) (U2OS [2]; [9]): 20%
Population Mitochondria Different-Phenotype (%) (U2OS [2]; [9]): 8%
Population Mitotic Cells (%) (U2OS [2]; [9]): 43%
Population Normal (%) (U2OS [2]; [9]): 96%
Population Pyknosed Nuclei (%) (U2OS [2]; [9]): 10%
Population Tubulin-Different-Phenotype (%) (U2OS [2]; [9]): 18%
Population Apoptotic (%) (U2OS [2]; [10]): 37%
Population Fragmented Nuclei (%) (U2OS [2]; [10]): 7%
Population Healthy Nuclei (%) (U2OS [2]; [10]): 86%
Population Hoechst High Intensity Objects (%) (U2OS [2]; [10]): 11%
Population Membrane Permeable-Phenotype (%) (U2OS [2]; [10]): 14%
Population Mitochondria Different-Phenotype (%) (U2OS [2]; [10]): 18%
Population Mitotic Cells (%) (U2OS [2]; [10]): 62%
Population Normal (%) (U2OS [2]; [10]): 88%
Population Pyknosed Nuclei (%) (U2OS [2]; [10]): 6%
Population Tubulin-Different-Phenotype (%) (U2OS [2]; [10]): 24%
Population Apoptotic (%) (U2OS [2]; [11]): 62%
Population Healthy Nuclei (%) (U2OS [2]; [11]): 56%
Population Hoechst High Intensity Objects (%) (U2OS [2]; [11]): 2%
Population Membrane Permeable-Phenotype (%) (U2OS [2]; [11]): 25%
Population Mitochondria Different-Phenotype (%) (U2OS [2]; [11]): 37%
Population Mitotic Cells (%) (U2OS [2]; [11]): 37%
Population Normal (%) (U2OS [2]; [11]): 97%
Population Pyknosed Nuclei (%) (U2OS [2]; [11]): 26%
Population Tubulin-Different-Phenotype (%) (U2OS [2]; [11]): 89%
Population Apoptotic (%) (U2OS [2]; [12]): 68%
Population Fragmented Nuclei (%) (U2OS [2]; [12]): 16%
Population Healthy Nuclei (%) (U2OS [2]; [12]): 47%
Population Hoechst High Intensity Objects (%) (U2OS [2]; [12]): 13%
Population Membrane Permeable-Phenotype (%) (U2OS [2]; [12]): 18%
Population Mitochondria Different-Phenotype (%) (U2OS [2]; [12]): 62%
Population Mitotic Cells (%) (U2OS [2]; [12]): 31%
Population Normal (%) (U2OS [2]; [12]): 86%
Population Pyknosed Nuclei (%) (U2OS [2]; [12]): 35%
Population Tubulin-Different-Phenotype (%) (U2OS [2]; [12]): 86%
Population Apoptotic (%) (U2OS [2]; [13]): 72%
Population Fragmented Nuclei (%) (U2OS [2]; [13]): 6%
Population Healthy Nuclei (%) (U2OS [2]; [13]): 85%
Population Hoechst High Intensity Objects (%) (U2OS [2]; [13]): 1%
Population Membrane Permeable-Phenotype (%) (U2OS [2]; [13]): 16%
Population Mitochondria Different-Phenotype (%) (U2OS [2]; [13]): 10%
Population Mitotic Cells (%) (U2OS [2]; [13]): 27%
Population Normal (%) (U2OS [2]; [13]): 98%
Population Pyknosed Nuclei (%) (U2OS [2]; [13]): 8%
Population Tubulin-Different-Phenotype (%) (U2OS [2]; [13]): 20%
Population Apoptotic (%) (U2OS [2]; [14]): 75%
Population Fragmented Nuclei (%) (U2OS [2]; [14]): 7%
Population Healthy Nuclei (%) (U2OS [2]; [14]): 87%
Population Hoechst High Intensity Objects (%) (U2OS [2]; [14]): 10%
Population Membrane Permeable-Phenotype (%) (U2OS [2]; [14]): 15%
Population Mitochondria Different-Phenotype (%) (U2OS [2]; [14]): 21%
Population Mitotic Cells (%) (U2OS [2]; [14]): 25%
Population Normal (%) (U2OS [2]; [14]): 89%
Population Pyknosed Nuclei (%) (U2OS [2]; [14]): 5%
Population Tubulin-Different-Phenotype (%) (U2OS [2]; [14]): 24%
Population Apoptotic (%) (U2OS [2]; [15]): 81%
Population Fragmented Nuclei (%) (U2OS [2]; [15]): 10%
Population Healthy Nuclei (%) (U2OS [2]; [15]): 65%
Population Membrane Permeable-Phenotype (%) (U2OS [2]; [15]): 26%
Population Mitochondria Different-Phenotype (%) (U2OS [2]; [15]): 66%
Population Mitotic Cells (%) (U2OS [2]; [15]): 18%
Population Pyknosed Nuclei (%) (U2OS [2]; [15]): 24%
Population Tubulin-Different-Phenotype (%) (U2OS [2]; [15]): 49%
Population Apoptotic (%) (U2OS [2]; [16]): 93%
Population Fragmented Nuclei (%) (U2OS [2]; [16]): 22%
Population Healthy Nuclei (%) (U2OS [2]; [16]): 41%
Population Hoechst High Intensity Objects (%) (U2OS [2]; [16]): 8%
Population Membrane Permeable-Phenotype (%) (U2OS [2]; [16]): 29%
Population Mitochondria Different-Phenotype (%) (U2OS [2]; [16]): 72%
Population Mitotic Cells (%) (U2OS [2]; [16]): 6%
Population Normal (%) (U2OS [2]; [16]): 91%
Population Pyknosed Nuclei (%) (U2OS [2]; [16]): 36%
Population Tubulin-Different-Phenotype (%) (U2OS [2]; [16]): 47%
Growth Rate (Fibroblast; [3]): 0
Growth Rate (Fibroblast; [4]): 1
Growth Rate (Fibroblast; [5]): 0
Growth Rate (Fibroblast; [6]): 0
Growth Rate (Fibroblast; [7]): 0
Growth Rate (Fibroblast; [8]): 0
Growth Rate (HEK-293T; [5]): 0
Growth Rate (HEK-293T; [6]): 0
Growth Rate (HEK-293T; [7]): 0
Growth Rate (HEK-293T; [8]): 0
